The term IC50 denotes the concentration at which inhibition is half-maximal. A low value points to inhibition by little substance. One may read the inhibition as the drop in the measured response relative to a control, in per cent. A lower inhibition goes with a response near the control.

Assay [1] has as its target Aldo-keto reductase family 1 member B1 (Rattus norvegicus, UniProt P07943). Put plainly: In vitro inhibitory activity of compound against rat lens aldose reductase.
For assay [2], the target named is Aldo-keto reductase family 1 member B1 (Rattus norvegicus) (UniProt P07943). Briefly: In vitro percentage inhibition of rat lens aldose reductase at 10E-5 M concentration. In outline: (§1)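 Rat lens (Fischer-344, both sexes) aldose reductase, assayed by spectrophotometric monitoring of NADPH oxidation. Compounds dissolved in 0.2 M NaHCO3. Inhibition at a single concentration, triplicate determinations.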

Assay [3] shares this target. Briefly: In vitro percentage inhibition of rat lens aldose reductase at 10E-6 M concentration. An outline of the steps:
as §1

Assay [4] in a line: In vitro percentage inhibition of formation of DNPH-reactive carbonyl groups in BSA exposed to fructose at 1 mM concentration. It is filed as functional. In outline:
(§2)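 Bovine serum albumin (fraction V, essentially fatty acid free) incubated with fructose for 28 days. Compounds given as potassium salts in water; trolox as reference.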

A short description of assay [5]: In vitro percentage inhibition of formation of DNPH-reactive carbonyl groups in BSA exposed to fructose at […] concentration. It counts as functional.
A short description of assay [6]: In vitro percentage inhibition of formation of DNPH-reactive carbonyl groups in BSA exposed to fructose at 5 mM concentration. It is filed as functional. An outline of the steps:
as §2

A short description of assay [7]: In vitro percentage inhibition of glycation-induced fluorescence changes of BSA at 1 mM concentration. It is filed as functional. In outline:
as §2

Assay [8] is described as follows: In vitro percentage inhibition of glycation-induced fluorescence changes of BSA at […] concentration. It is filed as functional.
Assay [9] in a line: In vitro percentage inhibition of glycation-induced fluorescence changes of BSA at 5 mM concentration. It is filed as functional. An outline of the steps: as §2
Assay [10] has as its target Aldo-keto reductase family 1 member B1 (Rattus norvegicus) (UniProt P07943). Put plainly: In vitro percentage inhibition of rat lens aldose reductase at 10E-7 M concentration. In outline: as §1

The structures appear in SMILES notation.

In assay [1], `O=C(O)Cn1ccc(C(=O)c2ccccc2)c1` showed an IC50 of 1.97 µM. Further, the inhibition came to 78% in assay [2]; 37% in [3]; 28% in [4]; 51% in assay [5]; 67% in [6]; 48% in [7]. The inhibition turned out to be 67% in [8] and 81% in [9].
As for `Cc1c(C)c2c(c(C)c1O)CCC(C)(C(=O)O)O2` (centres undefined), the values for the inhibition in assay [4] and in assay [7] were 36% and 59%, respectively.
`Oc1c(F)cc(-n2cccc2)cc1F` showed an IC50 in assay [1] of 23.4 µM. Also, the inhibition in assay [2] worked out at 24%; in [3] it was 13%.
On to `O=C(c1ccccc1)c1ccn(-c2cc(F)c(O)c(F)c2)c1`, for which 0.396 µM corresponded to half-maximal inhibition in assay [1] (IC50). For the same compound, the inhibition was found to be 88% in assay [2]; 68% in assay [3]; 29% in assay [10]; 48% in assay [4]; 55% in assay [5]; 61% in assay [6]. The inhibition in [7] is 64%; in assay [8] it was 68%; in assay [9], 74%.

(Values after ChEMBL document CHEMBL1148454, “[1-(3,5-difluoro-4-hydroxyphenyl)-1H-pyrrol-3-yl]phenylmethanone as a bioisostere of a carboxylic acid aldose reductase inhibitor” (J Med Chem, 2004).)
